These results are taken from ChEMBL document CHEMBL4842372, “Discovery of ARD-2585 as an Exceptionally Potent and Orally Active PROTAC Degrader of Androgen Receptor for the Treatment of Advanced Prostate Cancer” (J Med Chem, 2021).

The source made the active and inactive calls. The rule behind the calls is not given here.

The subject of data set [1] is Protein cereblon/Androgen receptor (Homo sapiens), P10275+Q96SW2 [T878A]. Put plainly: Protac activity at CRBN/AR T878A mutant in human LNCaP cells assessed as maximal AR degradation at 0.3 nM after 24 hrs by Western blot analysis relative to control. The class given is cell-based. A digest of the protocol: (§1)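 Western blot of AR after 24 h exposure to a concentration series in ATCC-derived cells, all with 10% FBS at 37 °C and 5% CO2: LNCaP and 22Rv1 in RPMI1640, VCaP in DMEM with Glutamax, MDA-PCa-2b in F-12K. Lysis in RIPA with protease and phosphatase inhibitors, then 4–12% SDS-PAGE and PVDF transfer. Band minus background is normalised to GAPDH.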
(In general: In western blotting, separated proteins are transferred to a membrane and probed.)

A short description of data set [2]: Drug distribution in heart of CB17:SCID mouse xenografted with human VCaP cells at 20 mg/kg, po measured at 6 hrs by LCMS analysis. The class given is ADME, organism-based. As to conditions: read-out: Drug uptake. Summed up: (§2)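 Tumor-bearing male CB17 SCID mice (VCaP xenografts) given one 20 mg/kg oral dose in 100% PEG200, three mice per time point; plasma, tumor, liver, kidney, prostate and heart taken at 1, 6 and 24 h; tissues homogenised in water/acetonitrile, protein precipitated with cold acetonitrile, drug quantified by LC–MS/MS; ratios are tissue over plasma level.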

Data set [3] addresses T1, Protein cereblon/Androgen receptor (Homo sapiens, UniProt P10275+Q96SW2). Put plainly: Protac activity at CRBN/AR in human 22Rv1 cells assessed as maximal AR degradation at 0.1 nM after 24 hrs by Western blot analysis relative to control. The class given is cell-based. Summed up:
as §1

Data set [4] can be described thus: Drug distribution in CB17:SCID mouse xenografted with human VCaP cells assessed as kidney to plasma ratio at 20 mg/kg, po measured at 1 hrs by LCMS analysis. The class given is ADME, organism-based. Summed up:
as §2

The nature of data set [5]: Drug distribution in plasma of CB17:SCID mouse xenografted with human VCaP cells at 20 mg/kg, po measured at 6 hrs by LCMS analysis. The data set is classed as ADME, organism-based. Summed up: as §2
On the technique in general: Xenograft models place foreign cells or tissue in a host animal.

The next data set concerns VCaP. In words: Antitumor activity against human VCaP cells xenografted in CB17:SCID mouse assessed as tumor growth inhibition at 20 mg/kg, po treated for 37 days relative to control. The class given is functional. As to conditions: 888 h, time 37 day, read-out: TGI.
Data set [6] in a line: Drug distribution in prostate gland of CB17:SCID mouse xenografted with human VCaP cells at 20 mg/kg, po measured at 1 hrs by LCMS analysis. The data set is classed as ADME, organism-based. Conditions: read-out: Drug uptake. Summed up: as §2
The nature of data set [7]: Drug distribution in prostate gland of CB17:SCID mouse xenografted with human VCaP cells at 20 mg/kg, po measured at 6 hrs by LCMS analysis. The class given is ADME, organism-based. Conditions: read-out: Drug uptake. Summed up: as §2
Data set [8] can be described thus: Drug distribution in CB17:SCID mouse xenografted with human VCaP cells assessed as liver to plasma ratio at 20 mg/kg, po measured at 1 hrs by LCMS analysis. The data set is classed as ADME, organism-based. A digest of the protocol:
as §2

In data set [9] the test system is Protein cereblon/Androgen receptor (Homo sapiens), P10275+Q96SW2 [T878A]. In words: Protac activity at CRBN/AR T878A mutant in human LNCaP cells assessed as reduction in AR protein level at 100 nM after 3 hrs in presence of MLN4924 by Western blot analysis.
Data set [10] has the same test system. In words: Protac activity at CRBN/AR T878A mutant in human LNCaP cells assessed as reduction in AR protein level at 100 nM after 3 hrs in presence of N-((1r,4r)-4-((3-chloro-4-cyanophenyl)(methyl)amino)cyclohexyl)-4-(4-methylpiperazin-1-yl)benzamide by Western blot analysis.
Data set [11] deals with T1, Protein cereblon/Androgen receptor. Put plainly: Protac activity at CRBN/AR in human MDA-PCa-2b cells assessed as reduction in AR protein level at 1 nM after 24 hrs by Western blot analysis relative to control. The data set is classed as cell-based. Summed up:
as §1

Data set [12] has the same target. In words: Protac activity at CRBN/AR in human VCaP cells assessed as reduction in AR protein level at 100 nM after 3 hrs in presence of MG-132 by Western blot analysis.

T1 sequence (P10275 whole entry, looked up): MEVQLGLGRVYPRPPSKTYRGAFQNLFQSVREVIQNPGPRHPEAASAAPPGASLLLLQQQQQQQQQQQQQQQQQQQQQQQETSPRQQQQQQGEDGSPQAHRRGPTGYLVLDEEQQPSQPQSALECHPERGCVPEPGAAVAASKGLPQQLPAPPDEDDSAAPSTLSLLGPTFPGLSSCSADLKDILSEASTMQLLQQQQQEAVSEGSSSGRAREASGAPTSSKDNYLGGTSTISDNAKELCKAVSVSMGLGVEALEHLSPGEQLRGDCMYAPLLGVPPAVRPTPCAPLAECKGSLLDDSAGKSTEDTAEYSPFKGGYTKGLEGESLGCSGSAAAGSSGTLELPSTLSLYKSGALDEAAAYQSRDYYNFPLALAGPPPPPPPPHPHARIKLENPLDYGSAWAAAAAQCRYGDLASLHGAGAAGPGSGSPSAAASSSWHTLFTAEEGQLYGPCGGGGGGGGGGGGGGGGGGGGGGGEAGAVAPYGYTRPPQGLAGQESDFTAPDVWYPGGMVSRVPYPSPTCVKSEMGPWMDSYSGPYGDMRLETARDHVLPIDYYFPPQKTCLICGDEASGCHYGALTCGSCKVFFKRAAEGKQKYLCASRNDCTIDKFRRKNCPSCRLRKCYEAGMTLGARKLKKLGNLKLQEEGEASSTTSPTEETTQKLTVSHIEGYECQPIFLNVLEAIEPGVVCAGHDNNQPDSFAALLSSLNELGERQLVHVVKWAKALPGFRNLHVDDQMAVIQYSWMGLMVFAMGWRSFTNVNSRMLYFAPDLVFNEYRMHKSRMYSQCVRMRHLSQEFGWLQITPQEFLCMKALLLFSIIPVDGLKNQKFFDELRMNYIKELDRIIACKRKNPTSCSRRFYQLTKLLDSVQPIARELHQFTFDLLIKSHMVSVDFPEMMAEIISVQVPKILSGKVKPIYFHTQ
T1 sequence (Q96SW2 whole entry, looked up): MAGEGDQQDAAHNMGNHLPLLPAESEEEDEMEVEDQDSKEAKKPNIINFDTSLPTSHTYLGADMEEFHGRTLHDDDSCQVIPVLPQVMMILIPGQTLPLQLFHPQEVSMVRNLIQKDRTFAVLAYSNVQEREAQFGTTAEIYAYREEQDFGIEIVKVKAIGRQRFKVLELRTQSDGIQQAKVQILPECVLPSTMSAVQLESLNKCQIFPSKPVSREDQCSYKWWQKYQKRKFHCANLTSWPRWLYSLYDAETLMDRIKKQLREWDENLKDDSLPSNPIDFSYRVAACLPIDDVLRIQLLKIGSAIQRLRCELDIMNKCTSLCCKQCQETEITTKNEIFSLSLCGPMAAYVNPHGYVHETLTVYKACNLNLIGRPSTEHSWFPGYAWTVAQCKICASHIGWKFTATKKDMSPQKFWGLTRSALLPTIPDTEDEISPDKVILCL

With `CN(c1ccc(C#N)c(Cl)c1)[C@H]1CC[C@H](NC(=O)c2ccc(N3CCN(C4CN(c5ccc6c(c5)C(=O)N(C5CCC(=O)NC5=O)C6=O)C4)CC3)cc2)CC1` (stereo partly drawn), the Emax in [1] and in data set [3] was greater than 95% in each case. Besides, the concentration at 6 h turned out to be 339 ng/g in data set [2], 87 ng/mL in data set [5] and 76 ng/g in [7]. Moreover, the concentration ratio (Kp) (usually the ratio of the level in a tissue or fluid to that in plasma or blood) at 1 h came out at 6.2 in [4] and 37.7 in [8]. In addition, the inhibition in vivo at 20 mg/kg in the data set on VCaP worked out at 74.3%. Moreover, the concentration at 1 h in data set [6] worked out at 25 ng/g. Further, the result in data set [9], in data set [10] and in [12] was inactive. Further, the inhibition (usually the change of the read-out against control, counted positive when it falls) in [11] is greater than 80%.
